# Only some compounds are listed: those with a hit (about 1.8% of all), similar ones and a draw of the others.
# M4 ag = agonists of human muscarinic M4 receptor (CHRM4) | P08173 | CHO-K1 hM4/Gqi5, Fluo-8 calcium fluorescence; vehicle 0%, full acetylcholine response 100% | activation, % at 3 µM | 0.14% of 360,000 active | AID 624127;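 active = activation above the run mean over all test wells plus 3 SD, cut at about 32% in these data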;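 note: peak over basal fluorescence ratio per well then scaled between controls; 0% = DMSO wells and 100% = acetylcholine at EC100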
# CHRM5 antagonist = antagonists of human muscarinic M5 receptor (CHRM5) | inhibition, % at 3 µM | P08912 | 0.59% of 360,000 active | CHO-hM5 cells, Fluo-8 calcium fluorescence, ACh EC80;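 active = inhibition above a per-plate cutoff, the mean of that plate's test compounds plus 3 SD, cut at about 27% in these data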;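 note: 0% = acetylcholine EC80 with DMSO and 100% = DMSO without agonist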
# Target sequence (P08912 whole entry, looked up): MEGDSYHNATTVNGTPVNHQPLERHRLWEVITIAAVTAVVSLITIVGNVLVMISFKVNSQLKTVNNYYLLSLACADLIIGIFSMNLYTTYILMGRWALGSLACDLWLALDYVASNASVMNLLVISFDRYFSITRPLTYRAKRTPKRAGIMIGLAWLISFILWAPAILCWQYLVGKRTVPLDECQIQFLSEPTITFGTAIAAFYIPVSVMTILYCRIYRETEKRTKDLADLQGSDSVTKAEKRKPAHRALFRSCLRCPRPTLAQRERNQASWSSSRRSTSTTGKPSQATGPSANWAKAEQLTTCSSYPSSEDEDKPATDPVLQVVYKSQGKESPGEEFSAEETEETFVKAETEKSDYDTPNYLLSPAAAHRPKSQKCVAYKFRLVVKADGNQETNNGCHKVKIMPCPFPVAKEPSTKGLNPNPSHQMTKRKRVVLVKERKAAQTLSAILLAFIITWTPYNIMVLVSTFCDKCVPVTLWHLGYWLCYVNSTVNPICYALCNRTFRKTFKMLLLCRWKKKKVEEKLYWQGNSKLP
# M5 PAM = positive allosteric modulators of human muscarinic M5 receptor. P08912. activation, % at 3 µM. 0.3% of 360,000 active. CHO-K1 hM5, Fluo-8 calcium, ACh EC20 PAM; 0% = ACh EC20, 100% = ACh EC100;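 active = activation above the run cutoff, the mean activation of all test compounds plus 3 SD, cut at about 18% in these data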
#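 System: CHO-K1 cell line with stable human muscarinic M5 receptor expression | Also added: EC20 acetylcholine as agonist stimulus | Compound: One concentration, 3 µM final (nominal) | Timing: Fluo-8 loading 80 min at 37 °C plus 30 min room temperature | Measured by: Fluo-8 calcium dye fluorescence, kinetic read | Read-out basis: % activation, ACh-normalized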
# M4 PAM = potentiates acetylcholine response at human M4 receptor. P08173. CHO-K1 hM4/Gqi5, Fluo-8 calcium fluorescence, ACh EC20; 0% = ACh EC20, 100% = maximal ACh. activation, % at 3 µM. 0.4% of 360,000 active. AID 624126;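 active = activation above its plate's cutoff, the mean activation of sample wells plus 3 SD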
# CHRM4 antagonist = CHRM4 antagonism in calcium assay. P08173. AID 624125. CHO-hM4 cells, ACh EC80, Fluo-8 calcium fluorescence. 0.73% of 360,000 active. inhibition, % at 3 µM;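 active = inhibition above its plate's cutoff, the mean inhibition of sample wells plus 3 SD, cut at about 27% in these data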;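 note: 0% = acetylcholine EC80 with DMSO and 100% = DMSO without agonist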
# M5 ag = agonists of human muscarinic M5 receptor (CHRM5); P08912; CHO-K1 hM5 cells, Fluo-8 calcium fluorescence; 0% DMSO wells, 100% maximal acetylcholine response; activation, % at 3 µM; 0.19% of 360,000 active; AID 624037;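 active = activation above the run's mean over test compounds plus 3 SD, cut at about 23% in these data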;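 note: signal is peak over basal fluorescence ratio across the kinetic read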
# * marks the source's active call; other numbers are inactive results.
SMILES,M4 ag,CHRM5 antagonist,M5 PAM,M4 PAM,CHRM4 antagonist,M5 ag
COc1cc(C(C)=O)ccc1OCC(=O)OC(C)C(=O)c1ccc(F)cc1 (centres undefined),2.4,15.3,-5.5,-3.6,5.8,2.6
COc1ccc(C(=O)N/N=C/c2ccc(OC)c(COc3c(F)c(F)cc(F)c3F)c2)cc1,4.3,10.5,1.8,-7.5,-4.4,-4.9
O=C(NCC(O)c1nc2ccccc2[nH]1)c1cc2ccccc2[nH]1 (centres undefined),2.0,15.4,-5.8,-5.6,5.8,0.1
Cc1cccc(N2C(=O)c3ccc(C(=O)Nc4c[nH]c(=O)[nH]c4=O)cc3C2=O)c1,1.1,-5.3,5.7,15.6,27.4*,-0.8
CNCCCC1c2ccccc2C=Cc2ccccc21,4.1,98.7*,-18.9,-17.6,91.2*,-0.3
Cc1ccc(NC(=O)CCc2nnc3ccc(N4CCC(C)CC4)nn23)nc1,-1.8,-3.2,4.2,0.1,0.2,-2.6
Cc1c(C(=O)NCCCN2CCCC2=O)oc2ccc(S(=O)(=O)N3CCOCC3)cc12,1.8,7.7,-1.0,-2.8,6.5,-2.7
COc1ccc(CN2CCN(Cc3cccc(Oc4ccccc4)c3)CC2)c(OC)c1OC,22.1,35.2*,-17.9,-16.4,12.5,-0.4
Cc1cc(C)c2c(=O)n(CC(=O)Nc3cccc(F)c3)sc2n1,17.6,7.3,2.3,-12.6,6.2,4.9
C[C@@H](O)Cc1cn(CC(=O)NCCCCCCCCCCC(=O)N2CCNCC2)nn1,1.2,5.3,5.2,4.5,3.7,-2.8
CCOC(=O)c1cn(CC)c2cc(N3CCN(C)CC3)c(F)cc2c1=O,0.6,-4.7,6.4,2.9,3.9,-2.6
Cc1cc(=O)[nH]c(SCC(=O)/C=C2\N(C)c3ccccc3C2(C)C)n1,13.3,30.9*,-17.6,-21.6,33.4*,7.5
CCOC(=O)C1(C)CCCN1C(=O)c1cncc(Br)c1 (centres undefined),-0.1,1.4,0.0,-1.2,-7.5,-0.8
Cc1cc(C(=O)N2CCN(c3ccc([N+](=O)[O-])cc3)CC2)co1,17.1,1.4,-6.5,41.0*,32.9*,2.0
CN1CCN(C(=S)NC(=O)c2ccc(Cl)cc2)CC1,0.8,-6.8,16.6,22.7*,-16.3,-3.6
CCOC(=O)C1CCN(c2cc3c(cc2NC(=O)c2ccccc2OCC)n(C)c(=O)n3C)CC1,12.0,33.9*,-13.1,-2.8,11.3,-4.0
NS(=O)(=O)c1ccc(-c2ccc(/C=N/Nc3ccc(C(=O)O)cc3)o2)cc1,0.7,6.5,-5.6,10.1,-1.9,-0.6
Cc1ccc(S(=O)(=O)N(C)c2ccc(OCC(=O)Nc3nc4ccccc4s3)cc2)cc1,10.3,31.2*,-15.7,-12.7,20.5,-0.3
COc1ccccc1N1C(=O)C2C(C(=O)c3ccccc3)=NN(c3ccc(Br)cc3)C2C1=O (centres undefined),19.7,-0.7,9.1,-7.0,37.5*,0.7
CCOc1ccc(C(=O)NCC(=O)OCCCC(=O)c2ccc(F)cc2)cc1OCC,3.8,5.2,3.2,5.9,-1.3,0.7
O=C(Nc1ccc(OC(F)F)c(Cl)c1)c1cccc(OC(F)F)c1,6.9,39.6*,-21.8,-21.4,9.7,-5.1
CCOC(=O)C1CCN(C(=O)c2ccc(C)o2)CC1,0.2,7.2,-2.5,2.0,100.1*,3.5
CN1CCN(CCCNC(=O)CCc2nnc3n(Cc4ccccc4Cl)c(=O)c4ccccc4n23)CC1,1.8,-1.4,4.7,15.9*,-6.2,-5.6
CCCOc1ccc(Br)cc1/C=N/NC(=O)c1cc(OC)c(OC)c(OC)c1,3.2,-4.0,4.2,28.5*,16.1,-1.7
CC(C)(C)N(Cc1ccccc1)C(=O)c1ccc(Br)o1,-2.2,1.6,0.4,1.1,-4.0,-8.6
SMILES,M4 ag,CHRM5 antagonist,M5 PAM,M4 PAM,CHRM4 antagonist,M5 ag
CCN(Cc1nc2cc(Cl)ccc2c(=O)[nH]1)C(=O)CN1C(=O)NC2(CCCCC2C)C1=O (centres undefined),1.5,1.6,2.6,1.5,1.8,1.1
Cc1ccc2oc(C(=O)Nc3ccc(S(=O)(=O)Nc4onc(C)c4C)cc3)c(C)c2c1,-0.1,12.7,47.6*,1.0,1.9,0.2
Cc1sc2ncn3c(C)nnc3c2c1C,0.5,-0.8,3.8,18.9*,0.4,-0.8
N#Cc1c(-c2ccccc2Cl)cc(C2CC2)nc1N,61.5*,-3.1,2.2,7.5,-14.0,55.8*
Cc1c(-c2ccccc2)[n+](=O)c(-c2ccc(Br)cc2)c(C)n1[O-],1.5,2.9,3.0,-5.2,0.3,1.2
CCc1ccc(C2CC(=O)N3CN(c4ccccc4)CSC3=C2C#N)cc1 (centres undefined),0.2,-3.8,2.9,-8.9,1.0,-0.5
C/C(=N/NC(=O)CNC(=O)c1ccccc1)c1ccc(C)cc1,1.8,17.0,-6.0,9.7,-7.7,-2.2
CC(C)Oc1ccc(/C(O)=C2/C(=O)C(=O)N(CCN3CCNCC3)C2c2ccc(C(C)C)cc2)cc1 (centres undefined),0.3,5.2,1.9,-1.3,6.8,-1.0
CCOc1ccc(C(=O)Nc2cc(-c3nc4ccccc4[nH]3)ccc2C)cc1[N+](=O)[O-],6.3,0.5,-2.1,7.3,-1.4,-4.2
COC(=O)CC1C(=O)NCCN1C(=O)CSc1nc2ccccc2c(=O)n1CC(C)C (centres undefined),2.7,1.6,7.2,0.5,-4.9,-1.6
CSC1=NSC2=NC(=O)/C(=C/c3coc4ccc(O)cc4c3=O)C(=N)N12,26.2,28.1*,-4.9,-8.0,20.2,52.5*
O=C(C[C@H]1C/C=C/CC[C@H](Cc2ccc(F)cc2)C(=O)O[C@H](c2ccccc2)CNC1=O)NCCO,0.7,5.0,-2.8,1.7,2.4,-0.6
CC1(C)CC(=O)C=C(c2n[nH]nc2C2CCCCC2)C1,2.0,-0.4,8.2,0.5,-10.4,0.7
CC1=C(C(=O)N(C)C)CC(CC(=O)NCCCCc2ccccc2)C(=O)N1CCCN1CCCC1=O (centres undefined),0.8,6.9,-9.5,21.9*,-14.6,0.0
CCOc1ccc(OCCC(=O)OCC(=O)NCc2ccccc2)cc1,1.2,-10.5,2.8,-1.0,0.3,-4.3
CC1CCC2(CC1)NC(=O)N(CC(=O)c1cn(CCC#N)c3ccccc13)C2=O (centres undefined),1.0,14.0,-1.3,6.8,3.0,-1.9
